Measurements: ChEMBL document CHEMBL5653631, “A Potent and Selective ULK1 Inhibitor Suppresses Autophagy and Sensitizes Cancer Cells to Nutrient Stress” (iScience, 2018)

Legend:
[1] = molecular target: cAMP-dependent protein kinase catalytic subunit alpha (Homo sapiens) (UniProt P17612); assay: Inhibition of human recombinant PKACalpha at 500 nM in presence of ATP by radiometric assay relative to control
[2] = molecular target: T1, Ephrin type-A receptor 1 (Homo sapiens) (UniProt P21709); assay: Inhibition of human recombinant EphA1 at 15 nM related to control ULK1
T1 sequence (whole entry): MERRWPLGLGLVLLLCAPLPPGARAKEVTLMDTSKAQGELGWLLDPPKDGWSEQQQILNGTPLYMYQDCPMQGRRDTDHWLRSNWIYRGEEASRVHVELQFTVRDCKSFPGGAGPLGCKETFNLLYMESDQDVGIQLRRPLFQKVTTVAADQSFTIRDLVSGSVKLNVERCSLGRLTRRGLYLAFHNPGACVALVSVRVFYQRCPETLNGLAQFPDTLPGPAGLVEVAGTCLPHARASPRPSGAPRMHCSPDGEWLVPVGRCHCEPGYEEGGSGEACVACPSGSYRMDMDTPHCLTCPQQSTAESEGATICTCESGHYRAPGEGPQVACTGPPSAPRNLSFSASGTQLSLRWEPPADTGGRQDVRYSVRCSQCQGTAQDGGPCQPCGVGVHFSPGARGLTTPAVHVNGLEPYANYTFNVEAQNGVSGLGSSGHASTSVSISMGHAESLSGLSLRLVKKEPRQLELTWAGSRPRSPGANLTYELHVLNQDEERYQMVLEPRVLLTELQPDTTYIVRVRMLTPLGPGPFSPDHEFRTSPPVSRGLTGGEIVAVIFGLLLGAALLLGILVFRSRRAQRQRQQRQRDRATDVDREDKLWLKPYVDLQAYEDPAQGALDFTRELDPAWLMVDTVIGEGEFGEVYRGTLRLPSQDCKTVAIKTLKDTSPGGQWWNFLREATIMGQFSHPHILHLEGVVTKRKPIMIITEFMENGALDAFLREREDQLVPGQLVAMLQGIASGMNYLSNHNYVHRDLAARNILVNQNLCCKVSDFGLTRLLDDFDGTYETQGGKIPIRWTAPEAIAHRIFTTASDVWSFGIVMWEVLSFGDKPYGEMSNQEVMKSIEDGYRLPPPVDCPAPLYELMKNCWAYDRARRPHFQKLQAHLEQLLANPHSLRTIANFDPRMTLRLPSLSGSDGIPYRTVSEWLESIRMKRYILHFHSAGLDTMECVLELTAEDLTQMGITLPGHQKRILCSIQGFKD

[3] = molecular target: Fibroblast growth factor receptor 1 (Homo sapiens) (UniProt P11362); assay: Inhibition of human recombinant FGFR1 at 15 nM in presence of ATP by radiometric assay relative to control
[4] = molecular target: T2, Activin receptor type-1B (Homo sapiens) (UniProt P36896); assay: Inhibition of human recombinant ALK4 at 15 nM related to control ULK1
T2 sequence (whole entry): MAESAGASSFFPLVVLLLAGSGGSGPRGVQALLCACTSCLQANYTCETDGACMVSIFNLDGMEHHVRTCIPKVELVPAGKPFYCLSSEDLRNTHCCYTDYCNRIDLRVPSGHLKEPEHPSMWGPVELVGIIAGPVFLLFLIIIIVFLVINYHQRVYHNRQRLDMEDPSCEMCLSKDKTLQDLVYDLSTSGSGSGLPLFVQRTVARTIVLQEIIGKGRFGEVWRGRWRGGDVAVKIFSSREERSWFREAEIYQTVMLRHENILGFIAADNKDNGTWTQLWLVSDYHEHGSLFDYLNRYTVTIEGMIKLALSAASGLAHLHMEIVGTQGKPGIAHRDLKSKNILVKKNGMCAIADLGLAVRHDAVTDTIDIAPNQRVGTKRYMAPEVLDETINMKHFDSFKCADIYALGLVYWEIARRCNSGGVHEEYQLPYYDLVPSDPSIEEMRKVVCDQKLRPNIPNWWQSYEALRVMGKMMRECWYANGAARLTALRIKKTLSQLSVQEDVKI
Summary of the method: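 Panel of 327 recombinant human kinases, each assayed in vitro by radiometric activity assay in duplicate at a single inhibitor concentration per compound, chosen with reference to its ULK1 inhibition. Activity remaining was expressed as percent of vehicle control, and percent inhibition was calculated as 100 minus percent activity remaining.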

[5] = molecular target: Cyclin-dependent kinase 3 (Homo sapiens) (UniProt Q00526); assay: Inhibition of human recombinant CDK3 at 15 nM related to control ULK1
[6] = molecular target: Serine/threonine-protein kinase PAK 1 (Homo sapiens) (UniProt Q13153); assay: Inhibition of human recombinant PAK1 at 40 nM in presence of ATP by radiometric assay relative to control
[7] = molecular target: T3, Serine/threonine-protein kinase BRSK1 (Homo sapiens) (UniProt Q8TDC3); assay: Inhibition of human recombinant BRSK1 at 40 nM related to control ULK1
T3 sequence (whole entry): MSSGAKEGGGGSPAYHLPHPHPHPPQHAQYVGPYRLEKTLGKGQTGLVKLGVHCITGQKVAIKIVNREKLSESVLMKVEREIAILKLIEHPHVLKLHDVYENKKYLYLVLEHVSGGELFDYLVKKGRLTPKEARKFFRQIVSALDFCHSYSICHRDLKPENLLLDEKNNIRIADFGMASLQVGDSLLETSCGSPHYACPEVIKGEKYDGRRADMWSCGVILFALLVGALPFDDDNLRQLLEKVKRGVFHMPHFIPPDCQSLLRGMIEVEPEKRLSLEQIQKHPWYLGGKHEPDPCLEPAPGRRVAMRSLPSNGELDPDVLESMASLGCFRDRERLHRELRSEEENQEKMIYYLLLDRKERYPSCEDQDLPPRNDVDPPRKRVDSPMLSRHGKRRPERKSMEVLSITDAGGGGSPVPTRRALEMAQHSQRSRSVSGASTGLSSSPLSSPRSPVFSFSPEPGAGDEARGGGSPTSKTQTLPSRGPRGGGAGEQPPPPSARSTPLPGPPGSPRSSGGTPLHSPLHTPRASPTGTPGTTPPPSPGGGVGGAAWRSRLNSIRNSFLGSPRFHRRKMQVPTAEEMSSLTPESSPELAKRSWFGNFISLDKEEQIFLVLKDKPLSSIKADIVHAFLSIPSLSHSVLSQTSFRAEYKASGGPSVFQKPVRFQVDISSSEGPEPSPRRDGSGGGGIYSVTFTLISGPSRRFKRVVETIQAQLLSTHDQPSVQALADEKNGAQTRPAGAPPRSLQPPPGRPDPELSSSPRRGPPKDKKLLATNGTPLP

Fibroblast growth factor receptor 1 (Homo sapiens), sequence (P11362 22-822 limits assumed): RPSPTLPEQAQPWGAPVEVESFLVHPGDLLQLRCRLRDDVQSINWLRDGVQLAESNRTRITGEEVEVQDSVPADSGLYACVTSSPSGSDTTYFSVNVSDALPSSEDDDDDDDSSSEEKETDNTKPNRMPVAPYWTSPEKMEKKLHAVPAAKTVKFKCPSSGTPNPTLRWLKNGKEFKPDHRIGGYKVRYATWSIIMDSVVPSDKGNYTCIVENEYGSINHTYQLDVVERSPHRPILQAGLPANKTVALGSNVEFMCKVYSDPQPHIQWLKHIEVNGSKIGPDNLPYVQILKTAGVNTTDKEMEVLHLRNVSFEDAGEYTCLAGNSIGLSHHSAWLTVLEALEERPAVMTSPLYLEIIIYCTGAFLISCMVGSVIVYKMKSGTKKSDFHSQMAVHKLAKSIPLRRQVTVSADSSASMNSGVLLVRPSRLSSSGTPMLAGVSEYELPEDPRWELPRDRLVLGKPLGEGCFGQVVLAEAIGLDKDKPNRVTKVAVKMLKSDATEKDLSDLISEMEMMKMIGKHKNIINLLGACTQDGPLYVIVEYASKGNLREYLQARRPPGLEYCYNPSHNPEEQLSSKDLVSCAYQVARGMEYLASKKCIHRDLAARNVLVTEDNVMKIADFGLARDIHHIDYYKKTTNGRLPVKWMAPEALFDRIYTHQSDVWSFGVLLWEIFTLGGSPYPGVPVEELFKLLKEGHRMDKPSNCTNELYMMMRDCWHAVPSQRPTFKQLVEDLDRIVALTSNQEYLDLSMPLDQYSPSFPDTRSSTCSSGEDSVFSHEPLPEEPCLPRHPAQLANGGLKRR
Serine/threonine-protein kinase PAK 1 (Homo sapiens), sequence (Q13153 whole entry, looked up): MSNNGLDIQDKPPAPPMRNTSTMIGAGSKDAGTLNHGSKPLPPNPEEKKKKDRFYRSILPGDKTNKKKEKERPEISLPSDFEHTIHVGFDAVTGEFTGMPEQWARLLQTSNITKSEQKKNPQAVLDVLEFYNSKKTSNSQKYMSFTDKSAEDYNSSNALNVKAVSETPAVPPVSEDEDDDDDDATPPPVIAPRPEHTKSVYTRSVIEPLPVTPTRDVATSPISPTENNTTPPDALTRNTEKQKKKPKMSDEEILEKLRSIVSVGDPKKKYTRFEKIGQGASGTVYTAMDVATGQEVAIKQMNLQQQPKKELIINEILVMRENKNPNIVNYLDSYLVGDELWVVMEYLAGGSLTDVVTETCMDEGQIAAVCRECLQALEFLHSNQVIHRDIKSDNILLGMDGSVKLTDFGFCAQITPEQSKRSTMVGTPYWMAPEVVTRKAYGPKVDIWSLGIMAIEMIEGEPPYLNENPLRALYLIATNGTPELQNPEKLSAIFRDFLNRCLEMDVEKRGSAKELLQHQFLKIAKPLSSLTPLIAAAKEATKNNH
Cyclin-dependent kinase 3 (Homo sapiens), sequence (Q00526 whole entry, looked up): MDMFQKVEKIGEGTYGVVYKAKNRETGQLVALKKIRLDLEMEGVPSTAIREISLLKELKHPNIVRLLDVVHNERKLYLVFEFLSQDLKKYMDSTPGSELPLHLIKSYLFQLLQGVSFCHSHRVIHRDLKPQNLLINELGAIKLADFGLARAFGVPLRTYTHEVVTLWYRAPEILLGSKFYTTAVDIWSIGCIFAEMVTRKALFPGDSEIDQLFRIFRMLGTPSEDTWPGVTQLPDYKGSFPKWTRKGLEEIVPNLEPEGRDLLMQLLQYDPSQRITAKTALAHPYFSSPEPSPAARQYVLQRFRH

CNC(=O)c1ccccc1Oc1nc(Nc2cc(OC)c(OC)c(OC)c2)ncc1Br
inhibition [1]: 0%

CC(C)[C@H](NC(=O)c1cc(-c2cnn3cc(-c4ccc(OCCN5CCCCC5)cc4)cnc23)cs1)C(F)(F)F
fold change (FC) [2]: 0
inhibition [3]: 0%
fold change (FC) [4]: 0.23
fold change (FC) [5]: 0.06

O=C(N[C@@H](C1CC1)C(F)(F)F)c1cc(-c2cnn3cc(-c4ccc(F)cc4)cnc23)cs1
inhibition [6]: 0%
fold change (FC) [7]: 0.03
